Assay results: ChEMBL document CHEMBL5390224, “Design, synthesis, and biological evaluation of a novel series of 1,2,4-oxadiazole inhibitors of SLACK potassium channels: Identification of in vitro tool VU0935685” (Bioorg Med Chem, 2023)
pIC50: −log10 of the molar value. Active and inactive are the calls of the source. No cut-off for these calls is given here.

Legend:
Format in all cases: cell-based
HEK293 [1] = assay: Inhibition of wild-type human SLACK expressed in HEK293 cells assessed as efficacy at 30 uM by thallium flux assay relative to control
Method in brief: (§1)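 Stable monoclonal HEK293 lines (WT or A934T SLACK) plated 20,000 cells/well; loaded 1 h at room temperature with Thallo-AM dye, 1.25 mM probenecid, masking dye, 0.3% Pluronic F-127 in buffer with 2.7 mM RbCl, pH 7.3. Compound preincubated 120 s, then Tl2SO4 stimulus (2.5 mM); fluorescence read 120 s. Concentration–response 1.5 nM–30 μM in half-log steps, ≥3 replicate wells.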

HEK293 [2] = assay: (§2) Inhibition of wild-type human SLACK expressed in HEK293 cells by thallium flux assay; method in brief: as §1
CHO = assay: Inhibition of wild-type human SLACK expressed in CHO cells assessed as efficacy at 30 uM by whole cell voltage clamp electrophysiology assay; conditions: Cricetulus griseus
[3] = Inhibition of wild-type human SLACK expressed in CHO cells by whole cell voltage clamp electrophysiology assay; conditions: Cricetulus griseus
Method in brief: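 Automated whole-cell patch clamp at room temperature. External (mM): NaCl 105, KCl 4, MgCl2 1, CaCl2 5, HEPES 10, NMDG-Cl 40, pH 7.4. Internal: NaCl 70, KF 70, KCl 10, EGTA 5, HEPES 5, pH 7.2. Concentrations 0.125–30 μM in half-log steps, ≥3 cells per series.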

[4] = as §2; method in brief: as §1
HEK293 [5] = assay: Activation of wild-type human SLACK expressed in HEK293 cells assessed as efficacy at 30 uM by thallium flux assay relative to control

Row | Compound | Efficacy (HEK293 [1]) | Efficacy (HEK293 [5]) | other results
1 | O=S(=O)(c1ccc(F)cc1)N1CC(c2nc(-c3ccsc3)no2)C1 | inactive |  | inhibition (HEK293 [2]): inactive
2 | COc1ccc(Cl)cc1NC(=O)CN1CCN(S(=O)(=O)N2CCC(C)CC2)CC1 |  |  | Efficacy (CHO): 95%; pIC50 [3]: 5.64
3 | CCOc1ccccc1S(=O)(=O)N1CC[C@H](c2nc(-c3ccc(F)cc3)no2)C1 | 63% |  | pIC50 [4]: < 5.00
4 | CCNc1ccccc1S(=O)(=O)N1CC(c2nc(-c3ccsc3)no2)C1 | inactive |  | inhibition (HEK293 [2]): inactive
5 | CCOc1ccccc1S(=O)(=O)N1CC(c2nc(-c3cccs3)no2)C1 | 99% |  | pIC50 [4]: 5.16
6 | CCOc1ccccc1CC(=O)N1CC(c2nc(-c3ccsc3)no2)C1 |  | 37% | 
7 | COc1cccc(S(=O)(=O)N2CC(c3nc(-c4ccsc4)no3)C2)c1 | inactive |  | inhibition (HEK293 [2]): inactive
8 | O=S(=O)(c1ccc(C(F)(F)F)cc1)N1CC(c2nc(-c3ccsc3)no2)C1 | inactive |  | inhibition (HEK293 [2]): inactive
9 | O=S(=O)(c1ccccc1C(F)(F)F)N1CC(c2nc(-c3ccsc3)no2)C1 |  | 36% | 
10 | CCOc1ccccc1S(=O)(=O)N1CC(c2nc(-c3ccc(Cl)cc3)no2)C1 | 94% |  | 
11 | Cc1cn2cccc(S(=O)(=O)N3CC(c4nc(-c5ccc(F)cc5)no4)C3)c2n1 |  | 19% | 
12 | CCOc1ccccc1S(=O)(=O)[C@H]1C[C@H](c2nc(-c3ccc(F)cc3)no2)C1 | 52% |  | 
13 | CCOc1ccccc1S(=O)(=O)N1CC(c2nc(-c3cccc(C(F)(F)F)c3)no2)C1 | 48% |  | 
14 | O=S(=O)(c1ccccc1OCC1CCC1)N1CC(c2nc(-c3ccc(F)cc3)no2)C1 | 88% |  | 
15 | CCOc1ccccc1S(=O)(=O)N1CC(c2nc(-c3ccccn3)no2)C1 | inactive |  | inhibition (HEK293 [2]): inactive
16 | CCOc1ccccc1S(=O)(=O)N1CC(c2nc(-c3ccc(F)cc3F)no2)C1 | 93% |  | pIC50 [4]: 5.19
17 | CCOc1ccccc1S(=O)(=O)N1CC(c2nc(-c3cccnc3)no2)C1 | inactive |  | inhibition (HEK293 [2]): inactive
18 | CCOc1ccccc1S(=O)(=O)N1CC(c2nnc(-c3ccc(F)cc3)[nH]2)C1 |  | 31% | 
19 | CCOc1ccccc1S(=O)(=O)N1CC(c2nc(-c3ccccc3C(F)(F)F)no2)C1 |  |  | Efficacy (HEK293 [5]; filed as activator): 66%
20 | CCOc1ccccc1CN1CC(c2nc(-c3ccsc3)no2)C1 |  | 31% | 

Row | Compound | Efficacy (HEK293 [1]) | Efficacy (HEK293 [5]) | other results
21 | CCOc1ncccc1S(=O)(=O)N1CC(c2nc(-c3ccc(F)cc3)no2)C1 | 46% |  | 
22 | CCCc1ccccc1S(=O)(=O)N1CC(c2nc(-c3ccsc3)no2)C1 | 79% |  | 
23 | Cc1nnc2c(S(=O)(=O)N3CC(c4nc(-c5ccc(F)cc5)no4)C3)cccn12 | inactive |  | inhibition (HEK293 [2]): inactive
24 | CCOc1ccccc1OC(=O)N1CC(c2nc(-c3ccsc3)no2)C1 |  |  | Efficacy (HEK293 [5]; filed as activator): 50%
25 | CCOc1ccccc1S(=O)(=O)[C@H]1C[C@@H](c2nc(-c3ccc(F)cc3)no2)C1 | inactive |  | inhibition (HEK293 [2]): inactive
26 | CCCOc1ccccc1S(=O)(=O)N1CC(c2nc(-c3ccsc3)no2)C1 | 87% |  | pIC50 [4]: 5.59
27 | CCOc1ccccc1S(=O)(=O)N1CC(c2nc(-c3ccc(F)cc3)c[nH]2)C1 |  | 34% | 
28 | O=S(=O)(c1cccc(Cl)c1)N1CC(c2nc(-c3ccsc3)no2)C1 | inactive |  | inhibition (HEK293 [2]): inactive
29 | CCOc1ccccc1S(=O)(=O)N1CC(c2ncc(-c3ccc(F)cc3)o2)C1 |  | 37% | 
30 | Cc1nc2c(S(=O)(=O)N3CC(c4nc(-c5ccc(F)cc5)no4)C3)cccn2n1 |  | 16% | 
31 | CCOc1ccccc1S(=O)(=O)N1CC(C)(c2nc(-c3ccc(F)cc3)no2)C1 |  | 14% | 
32 | CCOc1ccccc1S(=O)(=O)N1CC(F)(c2nc(-c3ccc(F)cc3)no2)C1 | 98% |  | 
33 | Cc1ccc(S(=O)(=O)N2CC(c3nc(-c4ccsc4)no3)C2)cc1 | inactive |  | inhibition (HEK293 [2]): inactive
34 | CCOc1ccccc1S(=O)(=O)N1CC(c2nc(-c3ccccc3Cl)no2)C1 | 81% |  | 
35 | CCOc1ccccc1S(=O)(=O)C1CN(c2nc(-c3ccc(F)cc3)no2)C1 | 24% |  | 
36 | O=S(=O)(c1ccccc1N1CCCCC1)N1CC(c2nc(-c3ccc(F)cc3)no2)C1 | 28% |  | 
37 | CCOc1ccccc1C(C)N1CC(c2nc(-c3ccsc3)no2)C1 (stereo not given) |  | < 10% | 
38 | CCOc1ccccc1NC(=O)N1CC(c2nc(-c3ccsc3)no2)C1 |  | < 10% | 
39 | O=S(=O)(c1cccc(F)c1)N1CC(c2nc(-c3ccsc3)no2)C1 |  | 24% | 
40 | O=S(=O)(c1cccc(C(F)(F)F)c1)N1CC(c2nc(-c3ccsc3)no2)C1 |  |  | Efficacy (HEK293 [5]; filed as activator): 61%
